Key:
Dipeptidyl peptidase 9 = Dipeptidyl peptidase 9 (Homo sapiens, UniProt Q86TI2); assay: Inhibition of recombinant his6-tagged DPP9 (unknown origin) expressed in baculovirus expression system using Ala-pro-AMC as substrate by fluorometric analysis
Dipeptidyl peptidase 8 = Dipeptidyl peptidase 8 (Homo sapiens, UniProt Q6V1X1); assay: Inhibition of recombinant his6-tagged DPP8 (unknown origin) expressed in baculovirus expression system using Ala-pro-AMC as substrate by fluorometric analysis
CYP2C9 = CYP2C9 (Homo sapiens, UniProt P11712); assay: Inhibition of CYP2C9 (unknown origin) at 100 uM relative to control; format: ADME
CYP3A4 = CYP3A4 (Homo sapiens, UniProt P08684); assay: Inhibition of CYP3A4 (unknown origin) at 100 uM relative to control; format: ADME
[1] = target: Voltage-gated inwardly rectifying potassium channel KCNH2 (Homo sapiens, UniProt Q12809); assay: Inhibition of human ERG expressed in CHO-ZG cells after 20 mins by FluxOR thallium assay
[2] = Oral bioavailability in Sprague-Dawley rat at 50 mg/kg; format: ADME, organism-based; conditions: in vivo
How it was run: (§1)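 Sprague-Dawley rats were dosed orally or intravenously, and blood was sampled after dosing. Plasma was separated by centrifugation and deproteinized with methanol containing an internal standard. The supernatant was diluted with methanol, centrifuged again and quantified by LC/MS/MS.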

[3] = Apparent clearance in Sprague-Dawley rat at 20 mg/kg, iv; format: ADME, organism-based; set-up: dose 20 mg/kg, route intravenous; conditions: in vivo, read-out: CL(app) (converted); how it was run: as §1
[4] = Half life in Sprague-Dawley rat at 20 mg/kg, iv; format: ADME, organism-based; set-up: dose 20 mg/kg, route intravenous; conditions: in vivo; how it was run: as §1
[5] = Half life in Sprague-Dawley rat at 50 mg/kg, po; format: ADME, organism-based; set-up: dose 50 mg/kg, route oral; conditions: in vivo; how it was run: as §1
[6] = Mean residence time in Sprague-Dawley rat at 20 mg/kg, iv; format: ADME, organism-based; set-up: dose 20 mg/kg, route intravenous; conditions: in vivo; how it was run: as §1
[7] = Mean residence time in Sprague-Dawley rat at 50 mg/kg, po; format: ADME, organism-based; set-up: dose 50 mg/kg, route oral; conditions: in vivo; how it was run: as §1
[8] = AUC (0 to infinity) in Sprague-Dawley rat at 20 mg/kg, iv; format: ADME, organism-based; set-up: time infinity, dose 20 mg/kg, route intravenous; conditions: plasma; how it was run: as §1
[9] = AUC (0 to infinity) in Sprague-Dawley rat at 50 mg/kg, po; format: ADME, organism-based; set-up: time infinity, dose 50 mg/kg, route oral; conditions: plasma; how it was run: as §1
[10] = AUC (0 to t) in Sprague-Dawley rat at 20 mg/kg, iv; format: ADME, organism-based; set-up: dose 20 mg/kg, route intravenous; conditions: plasma; how it was run: as §1
[11] = AUC (0 to t) in Sprague-Dawley rat at 50 mg/kg, po; format: ADME, organism-based; set-up: dose 50 mg/kg, route oral; conditions: plasma; how it was run: as §1
[12] = Cmax in Sprague-Dawley rat at 20 mg/kg, iv; format: ADME, organism-based; set-up: dose 20 mg/kg, route intravenous; conditions: in vivo; how it was run: as §1
[13] = Cmax in Sprague-Dawley rat at 50 mg/kg, po; format: ADME, organism-based; set-up: dose 50 mg/kg, route oral; conditions: in vivo; how it was run: as §1
[14] = Tmax in Sprague-Dawley rat at 20 mg/kg, iv; format: ADME, organism-based; set-up: dose 20 mg/kg, route intravenous; conditions: in vivo; how it was run: as §1
[15] = Tmax in Sprague-Dawley rat at 50 mg/kg, po; format: ADME, organism-based; set-up: dose 50 mg/kg, route oral; conditions: in vivo
How it was run: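 Sprague-Dawley rats dosed orally (i.v. arm run in parallel). Blood collected after dosing and centrifuged to plasma. Plasma deproteinized with methanol containing an internal standard, centrifuged, and the supernatant diluted in methanol and recentrifuged. Drug levels in the supernatant quantified by LC/MS/MS, and Tmax taken from the plasma concentration-time profile.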

Mus musculus [16] = assay: Antidiabetic activity in C57BKS db/db mouse assessed as blood glucose level at 50 mg/kg/day administered for 5 weeks followed by glucose challenge at 6 hrs starvation of post last dose measured at 120 mins by OGTT (reference value: 28.1 +/- 1.3 mmol/L); format: functional
How it was run: (§2)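 C57BKS db/db mice received 5, 15 or 50 mg/kg/day for 5 weeks. Vehicle was 0.5% methylcellulose at 10 mL/kg/day. In week 5, mice were fasted 6 h and given an oral glucose load of 1.5 g/kg, then blood glucose was recorded over the glucose tolerance test. Data are mean ± SE, compared with Student's t-test.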

Mus musculus [17] = assay: Antidiabetic activity in C57BKS db/db mouse assessed as blood glucose level at 50 mg/kg/day administered for 5 weeks followed by glucose challenge at 6 hrs starvation of post last dose measured at 90 mins by OGTT (reference value: 27.2 +/- 1.3 mmol/L); format: functional; how it was run: as §2
Mus musculus [18] = assay: Antidiabetic activity in C57BKS db/db mouse assessed as blood glucose level at 50 mg/kg/day administered for 5 weeks followed by glucose challenge at 6 hrs starvation of post last dose measured at 60 mins by OGTT (reference value: 30.2 +/- 1.5 mmol/L); format: functional; how it was run: as §2
Mus musculus [19] = assay: Antidiabetic activity in C57BKS db/db mouse assessed as blood glucose level at 50 mg/kg/day administered for 5 weeks followed by glucose challenge at 6 hrs starvation of post last dose measured at 30 mins by OGTT (reference value: 46.6 +/- 2.2 mmol/L); format: functional; how it was run: as §2
Mus musculus [20] = assay: Antidiabetic activity in C57BKS db/db mouse assessed as blood glucose level at 50 mg/kg/day administered for 5 weeks followed by glucose challenge at 6 hrs starvation of post last dose measured immediately by OGTT (reference value: 25 +/- 1.2 mmol/L); format: functional; how it was run: as §2
Mus musculus [21] = assay: Antidiabetic activity in C57BKS db/db mouse assessed as blood glucose level at 15 mg/kg/day administered for 5 weeks followed by glucose challenge at 6 hrs starvation of post last dose measured at 120 mins by OGTT (reference value: 28.1 +/- 1.3 mmol/L); format: functional; how it was run: as §2
Mus musculus [22] = assay: Antidiabetic activity in C57BKS db/db mouse assessed as blood glucose level at 15 mg/kg/day administered for 5 weeks followed by glucose challenge at 6 hrs starvation of post last dose measured at 90 mins by OGTT (reference value: 27.2 +/- 1.3 mmol/L); format: functional; how it was run: as §2
Mus musculus [23] = assay: Antidiabetic activity in C57BKS db/db mouse assessed as blood glucose level at 15 mg/kg/day administered for 5 weeks followed by glucose challenge at 6 hrs starvation of post last dose measured at 60 mins by OGTT (reference value: 30.2 +/- 1.5 mmol/L); format: functional; how it was run: as §2
Mus musculus [24] = assay: Antidiabetic activity in C57BKS db/db mouse assessed as blood glucose level at 15 mg/kg/day administered for 5 weeks followed by glucose challenge at 6 hrs starvation of post last dose measured at 30 mins by OGTT (reference value: 46.6 +/- 2.2 mmol/L); format: functional; how it was run: as §2
Mus musculus [25] = assay: Antidiabetic activity in C57BKS db/db mouse assessed as blood glucose level at 5 mg/kg/day administered for 5 weeks followed by glucose challenge at 6 hrs starvation of post last dose measured at 120 mins by OGTT (reference value: 28.1 +/- 1.3 mmol/L); format: functional; how it was run: as §2
Mus musculus [26] = assay: Antidiabetic activity in C57BKS db/db mouse assessed as blood glucose level at 15 mg/kg/day administered for 5 weeks followed by glucose challenge at 6 hrs starvation of post last dose measured immediately by OGTT (reference value: 25 +/- 1.2 mmol/L); format: functional; how it was run: as §2
Mus musculus [27] = assay: Antidiabetic activity in C57BKS db/db mouse assessed as blood glucose level at 5 mg/kg/day administered for 5 weeks followed by glucose challenge at 6 hrs starvation of post last dose measured at 90 mins by OGTT (reference value: 27.2 +/- 1.3 mmol/L); format: functional; how it was run: as §2
Mus musculus [28] = assay: Antidiabetic activity in C57BKS db/db mouse assessed as blood glucose level at 5 mg/kg/day administered for 5 weeks followed by glucose challenge at 6 hrs starvation of post last dose measured at 60 mins by OGTT (reference value: 30.2 +/- 1.5 mmol/L); format: functional; how it was run: as §2
Mus musculus [29] = assay: Antidiabetic activity in C57BKS db/db mouse assessed as blood glucose level at 5 mg/kg/day administered for 5 weeks followed by glucose challenge at 6 hrs starvation of post last dose measured at 30 mins by OGTT (reference value: 46.6 +/- 2.2 mmol/L); format: functional; how it was run: as §2
Mus musculus [30] = assay: Antidiabetic activity in C57BKS db/db mouse assessed as blood glucose level at 5 mg/kg/day administered for 5 weeks followed by glucose challenge at 6 hrs starvation of post last dose measured immediately by OGTT (reference value: 25 +/- 1.2 mmol/L); format: functional; how it was run: as §2
Mus musculus [31] = assay: Antidiabetic activity in ICR mouse assessed as decrease in blood glucose AUC (0 to 120 mins) administered for 30 mins prior to glucose challenge measured after 4 hrs by OGTT; format: functional, organism-based
How it was run: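 ICR mice fasted 16 h, then given a single dose of 15 or 50 mg/kg; vehicle 0.5% methylcellulose (10 mL/kg), LAF237 30 mg/kg as positive control. Oral glucose 2.5 g/kg given 30 min after dosing (legend says 4 h). Blood glucose read at 0, 15, 30, 60, 90, 120 min for AUC0–120. Mean ± SE, n = 10; Student's t-test.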

Mus musculus [32] = assay: Antidiabetic activity in ICR mouse assessed as decrease in blood glucose AUC (0 to 120 mins) at 50 mg/kg administered for 30 mins prior to glucose challenge measured after 4 hrs by OGTT relative to vehicle-treated control; format: functional; set-up: scale not given: the % may be the effect or the level left
How it was run: (§3)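 ICR mice were fasted 16 h and given one dose in 0.5% methylcellulose vehicle (10 mL/kg). An oral glucose load of 2.5 g/kg followed; methods state 30 min after dosing, the figure legend 4 h.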

Mus musculus [33] = assay: Antidiabetic activity in ICR mouse assessed as decrease in blood glucose AUC (0 to 120 mins) at 15 mg/kg administered for 30 mins prior to glucose challenge measured after 4 hrs by OGTT relative to vehicle-treated control; format: functional; set-up: scale not given: the % may be the effect or the level left; how it was run: as §3
Mus musculus [34] = assay: Antidiabetic activity in ICR mouse assessed as decrease in blood glucose AUC (0 to 120 mins) at 30 mg/kg administered for 30 mins prior to glucose challenge measured after 4 hrs by OGTT relative to vehicle-treated control; format: functional; set-up: scale not given: the % may be the effect or the level left; how it was run: as §3

Chain of CYP2C9 (P11712 whole entry): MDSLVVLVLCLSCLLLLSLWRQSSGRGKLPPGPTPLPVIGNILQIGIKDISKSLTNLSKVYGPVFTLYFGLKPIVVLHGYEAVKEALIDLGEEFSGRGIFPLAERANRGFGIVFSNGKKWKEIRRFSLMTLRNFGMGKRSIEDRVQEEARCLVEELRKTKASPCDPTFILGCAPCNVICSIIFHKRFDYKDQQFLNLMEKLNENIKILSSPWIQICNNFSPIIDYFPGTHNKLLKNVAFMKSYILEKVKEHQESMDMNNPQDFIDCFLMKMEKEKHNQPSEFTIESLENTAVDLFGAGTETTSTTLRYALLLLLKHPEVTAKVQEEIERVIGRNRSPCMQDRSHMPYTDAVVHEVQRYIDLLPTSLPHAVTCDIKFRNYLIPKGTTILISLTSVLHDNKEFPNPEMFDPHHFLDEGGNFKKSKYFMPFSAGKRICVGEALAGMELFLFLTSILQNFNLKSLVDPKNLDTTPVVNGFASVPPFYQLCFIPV
Chain of Voltage-gated inwardly rectifying potassium channel KCNH2 (Q12809 whole entry): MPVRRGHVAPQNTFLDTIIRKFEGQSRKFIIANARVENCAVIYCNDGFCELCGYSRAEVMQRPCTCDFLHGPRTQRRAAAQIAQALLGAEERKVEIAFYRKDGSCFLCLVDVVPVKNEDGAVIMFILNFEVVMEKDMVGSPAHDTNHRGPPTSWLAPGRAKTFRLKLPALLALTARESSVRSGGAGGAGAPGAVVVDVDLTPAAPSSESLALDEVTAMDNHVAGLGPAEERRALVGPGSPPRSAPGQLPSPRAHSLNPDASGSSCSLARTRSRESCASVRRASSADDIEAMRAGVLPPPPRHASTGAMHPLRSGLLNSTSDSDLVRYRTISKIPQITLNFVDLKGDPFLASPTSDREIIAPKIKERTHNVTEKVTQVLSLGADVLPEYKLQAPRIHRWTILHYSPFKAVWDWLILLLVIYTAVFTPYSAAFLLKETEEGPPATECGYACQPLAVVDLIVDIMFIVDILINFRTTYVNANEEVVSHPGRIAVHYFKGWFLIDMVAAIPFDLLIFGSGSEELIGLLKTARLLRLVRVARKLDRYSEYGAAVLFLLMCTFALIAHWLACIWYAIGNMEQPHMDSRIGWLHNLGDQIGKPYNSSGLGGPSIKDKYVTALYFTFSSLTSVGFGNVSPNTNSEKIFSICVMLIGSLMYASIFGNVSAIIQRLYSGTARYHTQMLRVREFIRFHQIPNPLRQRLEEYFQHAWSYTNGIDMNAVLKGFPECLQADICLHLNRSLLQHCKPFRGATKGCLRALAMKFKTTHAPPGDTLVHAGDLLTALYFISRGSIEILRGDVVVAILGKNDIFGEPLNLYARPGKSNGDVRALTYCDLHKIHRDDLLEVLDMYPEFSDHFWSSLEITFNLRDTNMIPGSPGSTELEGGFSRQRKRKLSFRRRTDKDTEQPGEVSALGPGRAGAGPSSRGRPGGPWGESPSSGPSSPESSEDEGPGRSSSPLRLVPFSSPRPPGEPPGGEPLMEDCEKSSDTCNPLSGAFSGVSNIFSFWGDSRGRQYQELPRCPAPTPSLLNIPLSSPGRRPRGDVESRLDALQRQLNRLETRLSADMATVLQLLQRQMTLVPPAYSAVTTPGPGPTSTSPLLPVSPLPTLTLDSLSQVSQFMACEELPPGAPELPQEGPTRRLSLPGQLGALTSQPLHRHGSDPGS
Chain of Dipeptidyl peptidase 9 (Q86TI2 whole entry): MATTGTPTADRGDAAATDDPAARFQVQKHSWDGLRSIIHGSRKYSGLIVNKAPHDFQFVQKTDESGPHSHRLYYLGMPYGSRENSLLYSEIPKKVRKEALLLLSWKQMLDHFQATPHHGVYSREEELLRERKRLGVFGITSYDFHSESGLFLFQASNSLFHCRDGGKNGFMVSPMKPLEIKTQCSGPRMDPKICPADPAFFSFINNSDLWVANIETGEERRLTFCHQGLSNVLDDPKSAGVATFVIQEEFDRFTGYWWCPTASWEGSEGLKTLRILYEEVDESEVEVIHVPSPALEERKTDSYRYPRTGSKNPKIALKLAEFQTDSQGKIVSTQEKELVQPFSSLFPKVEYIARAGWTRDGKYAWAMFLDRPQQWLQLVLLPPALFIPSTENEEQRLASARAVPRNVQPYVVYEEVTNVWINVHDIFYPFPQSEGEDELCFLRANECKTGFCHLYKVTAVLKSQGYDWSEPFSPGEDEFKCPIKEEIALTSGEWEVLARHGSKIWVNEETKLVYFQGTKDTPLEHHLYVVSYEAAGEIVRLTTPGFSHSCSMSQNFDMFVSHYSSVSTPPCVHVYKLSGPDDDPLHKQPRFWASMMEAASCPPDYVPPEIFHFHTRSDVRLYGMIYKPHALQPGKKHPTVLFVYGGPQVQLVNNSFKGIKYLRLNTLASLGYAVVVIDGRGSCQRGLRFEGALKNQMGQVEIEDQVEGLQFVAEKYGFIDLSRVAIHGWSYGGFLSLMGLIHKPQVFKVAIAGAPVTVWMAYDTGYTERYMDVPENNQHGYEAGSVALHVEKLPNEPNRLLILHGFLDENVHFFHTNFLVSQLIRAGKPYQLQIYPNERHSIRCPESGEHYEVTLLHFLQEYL
Chain of Dipeptidyl peptidase 8 (Q6V1X1 whole entry): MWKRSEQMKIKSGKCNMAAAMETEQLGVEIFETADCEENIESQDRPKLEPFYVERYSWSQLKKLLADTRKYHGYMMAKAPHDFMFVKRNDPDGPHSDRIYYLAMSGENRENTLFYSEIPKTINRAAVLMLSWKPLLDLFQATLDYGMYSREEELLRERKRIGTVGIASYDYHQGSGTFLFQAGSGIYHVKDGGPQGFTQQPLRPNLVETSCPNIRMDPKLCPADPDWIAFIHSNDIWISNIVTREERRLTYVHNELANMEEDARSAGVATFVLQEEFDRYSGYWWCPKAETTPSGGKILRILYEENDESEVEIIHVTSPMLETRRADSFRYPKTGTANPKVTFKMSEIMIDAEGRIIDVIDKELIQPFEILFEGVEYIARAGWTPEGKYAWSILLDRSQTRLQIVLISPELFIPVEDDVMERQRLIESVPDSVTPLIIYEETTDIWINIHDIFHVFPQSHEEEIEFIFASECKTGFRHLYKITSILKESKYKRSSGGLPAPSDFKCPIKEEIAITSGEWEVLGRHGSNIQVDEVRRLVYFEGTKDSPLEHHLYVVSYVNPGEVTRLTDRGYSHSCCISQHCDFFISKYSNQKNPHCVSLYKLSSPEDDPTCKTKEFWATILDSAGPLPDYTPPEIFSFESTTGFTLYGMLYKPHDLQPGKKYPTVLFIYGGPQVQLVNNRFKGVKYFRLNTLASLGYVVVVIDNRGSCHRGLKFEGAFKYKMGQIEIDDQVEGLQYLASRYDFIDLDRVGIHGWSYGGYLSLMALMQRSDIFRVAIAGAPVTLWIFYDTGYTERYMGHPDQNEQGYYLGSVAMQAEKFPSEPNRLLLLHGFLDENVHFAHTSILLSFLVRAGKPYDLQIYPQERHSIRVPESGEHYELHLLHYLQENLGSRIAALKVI
Chain of CYP3A4 (P08684 whole entry): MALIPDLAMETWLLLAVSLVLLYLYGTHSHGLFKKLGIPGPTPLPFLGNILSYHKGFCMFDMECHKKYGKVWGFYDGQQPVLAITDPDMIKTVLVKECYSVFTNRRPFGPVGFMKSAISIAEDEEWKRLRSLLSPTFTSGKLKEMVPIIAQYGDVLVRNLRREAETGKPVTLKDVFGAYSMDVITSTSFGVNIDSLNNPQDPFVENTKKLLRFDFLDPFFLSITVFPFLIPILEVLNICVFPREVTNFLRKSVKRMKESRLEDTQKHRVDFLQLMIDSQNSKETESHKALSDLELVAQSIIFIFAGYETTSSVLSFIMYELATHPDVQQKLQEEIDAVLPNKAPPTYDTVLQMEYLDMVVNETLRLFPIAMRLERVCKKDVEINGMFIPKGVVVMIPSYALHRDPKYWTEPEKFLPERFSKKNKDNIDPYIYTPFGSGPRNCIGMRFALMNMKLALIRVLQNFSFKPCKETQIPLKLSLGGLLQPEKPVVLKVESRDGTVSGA

SMILES: N#C[C@@H]1CCCN1C(=O)[C@@H](N)Cc1ccccn1
- IC50 (Dipeptidyl peptidase 9): 144 µM
- IC50 (Dipeptidyl peptidase 8): 125 µM

SMILES: N#C[C@@H]1C[C@H](F)CN1C(=O)[C@@H](N)Cc1cscn1
- inhibition at 100 µM (CYP2C9): 11.2%
- inhibition at 100 µM (CYP3A4): 7.4%
- IC50 [1]: 177 µM
- bioavailability [2]: 37.8%
- clearance [3]: 116 mL/min/kg
- half-life [4]: 2.27 h
- half-life [5]: 1.45 h
- MRT [6]: 1.48 h
- MRT [7]: 1.47 h
- AUC(0-inf) [8]: 2900 ng·h/mL
- AUC(0-inf) [9]: 2840 ng·h/mL
- AUC(0-t) [10]: 2890 ng·h/mL
- AUC(0-t) [11]: 2730 ng·h/mL
- Cmax [12]: 2960 ng/mL
- Cmax [13]: 2710 ng/mL
- Tmax [14]: 0.3 h
- Tmax [15]: 0.3 h
- Activity (Mus musculus [16]): 20.4 mmol/L
- Activity (Mus musculus [17]): 20.5 mmol/L
- Activity (Mus musculus [18]): 19.9 mmol/L
- Activity (Mus musculus [19]): 38 mmol/L
- Activity (Mus musculus [20]): 18.1 mmol/L
- Activity (Mus musculus [21]): 20.6 mmol/L
- Activity (Mus musculus [22]): 20.8 mmol/L
- Activity (Mus musculus [23]): 21.8 mmol/L
- Activity (Mus musculus [24]): 41.3 mmol/L
- Activity (Mus musculus [25]): 24.5 mmol/L
- Activity (Mus musculus [26]): 18 mmol/L
- Activity (Mus musculus [27]): 24.1 mmol/L
- Activity (Mus musculus [28]): 27.5 mmol/L
- Activity (Mus musculus [29]): 45.1 mmol/L
- Activity (Mus musculus [30]): 21.5 mmol/L
- Activity (Mus musculus [31]): Dose-dependent effect
- Activity (Mus musculus [32]): 12.8%
- Activity (Mus musculus [33]): 10.7%

SMILES: N#C[C@@H]1CCCN1C(=O)CNC12CC3CC(CC(O)(C3)C1)C2 [VILDAGLIPTIN]
- Activity (Mus musculus [21]): 21.4 mmol/L
- Activity (Mus musculus [22]): 20.7 mmol/L
- Activity (Mus musculus [23]): 21 mmol/L
- Activity (Mus musculus [24]): 31.3 mmol/L
- Activity (Mus musculus [26]): 17.9 mmol/L
- Activity (Mus musculus [34]): 19.9%
